A value given as a limit tells only on which side of the number the result lay.

Series [1] in a line: Genotoxicity in CHO-WBL cells assessed as chromosome aberration at 90 to 397.1 ug/ml incubated for 3 hrs followed by compound washout and measured after 17 hrs in absence of S9 fraction by Giemsa staining based. In kind it is toxicity, cell-based, Cricetulus griseus. As to conditions: chinese hamster, dose 90-397.1 µg/ml. The procedure, abridged:
(§1)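 CHO-WBL cells in McCoy's 5A with 10% FBS, seeded 20-24 h before treatment. Compound in DMSO, with or without serum-free S-9 mix. Treatment either 3 h, then HBSS wash and 17 h further culture, or 20 h; harvest at 20 h from treatment start. Colcemid 0.1 μg/mL for the final 2 h, hypotonic KCl, methanol:acetic acid fixation, Giemsa stain. 300 metaphases per concentration (150 per duplicate flask) scored.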

The nature of series [2]: Genotoxicity in CHO-WBL cells assessed as chromosome aberration at 90 to 397.1 ug/ml incubated for 3 hrs followed by compound washout and measured after 17 hrs in presence of S9 fraction by Giemsa staining based. The series is classed as toxicity, subcellular, Cricetulus griseus. As to conditions: chinese hamster, s9, 3 h, dose 90-397.1 µg/ml. An outline of the steps:
as §1

Series [3] is described as follows: Toxicity in female Sprague-Dawley rat assessed as change in white blood cell count at 450 mg/kg/day, po administered for 4 weeks followed by 2 week recovery period (Rvb =3.61 +/- 0.75 10^9/L). In kind it is organism-based. As to conditions: in vivo, 672 h.
Series [4] in a line: Toxicity in female Sprague-Dawley rat assessed as change in mean corpuscular hemoglobin at 150 mg/kg/day, po administered for 4 weeks followed by 2 week recovery period (Rvb =18.5 +/- 0.6 pg). As to conditions: in vivo, 672 h. In kind it is organism-based.
The nature of series [5]: Toxicity in male Sprague-Dawley rat assessed as ophthalmic changes at 50 to 450 mg/kg/day, po administered for 4 weeks followed by 2 week recovery period. The series is classed as organism-based. As to conditions: in vivo, 1008 h, dose 50-450 mg/kg/day, time 6 weeks.
Series [6] in a line: Toxicity in male Sprague-Dawley rat assessed as change in platelet count at 450 mg/kg/day, po administered for 4 weeks followed by 2 week recovery period (Rvb =1077 +/- 117 10^9/L). The series is classed as organism-based. To be noted: in vivo, 672 h.
The nature of series [7]: Toxicity in female Sprague-Dawley rat assessed as change in mean corpuscular hemoglobin at 50 mg/kg/day, po administered for 4 weeks followed by 2 week recovery period (Rvb =18.5 +/- 0.6 pg). In kind it is organism-based. To be noted: in vivo, 672 h.
Series [8] in a line: Toxicity in male Sprague-Dawley rat assessed as ophthalmic changes at 50 to 450 mg/kg/day, po administered for 4 weeks measured post last dose. The series is classed as organism-based. As to conditions: in vivo, 672 h, dose 50-450 mg/kg/day.
Series [9] in a line: Toxicity in male Sprague-Dawley rat assessed as change in lymphocyte level at 50 mg/kg/day, po administered for 4 weeks followed by 2 week recovery period (Rvb =77.4 +/- 3.7 %). In kind it is organism-based. As to conditions: in vivo, 672 h.
Series [10] is described as follows: Toxicity in female Sprague-Dawley rat assessed as change in hematocrit level at 150 mg/kg/day, po administered for 4 weeks followed by 2 week recovery period (Rvb =41.1 +/- 1.4 %). The series is classed as organism-based. As to conditions: in vivo, 672 h.
The target of a further series is Cytochrome P450 3A4 (Homo sapiens, UniProt P08684). The series can be described thus: Inhibition of CYP3A4 in human liver microsomes after 20 mins by LC-MS/MS analysis. In kind it is ADME. An outline of the steps:
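Human liver microsomes (0.2 mg/mL) in phosphate buffer, 20 min incubation with compound at 0.1-50 μM alongside isoform-specific substrates and a positive control. Substrate remaining monitored by LC-MS/MS at each concentration; IC50 derived.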
In general terms: Liver microsomes are a subcellular fraction often used to study metabolism.

Series [11] is described as follows: Toxicity in female Sprague-Dawley rat assessed as change in hemoglobin count at 450 mg/kg/day, po administered for 4 weeks followed by 2 week recovery period (Rvb =136 +/- 7 g/L). The series is classed as organism-based. As to conditions: in vivo, 672 h.
Series [12] in a line: Toxicity in female Sprague-Dawley rat assessed as change in mean corpuscular hemoglobin at 450 mg/kg/day, po administered for 4 weeks followed by 2 week recovery period (Rvb =18.5 +/- 0.6 pg). In kind it is organism-based. As to conditions: in vivo, 672 h.
Series [13] is described as follows: Toxicity in female Sprague-Dawley rat assessed as change in neutrophil level at 50 mg/kg/day, po administered for 4 weeks followed by 2 week recovery period (Rvb =18.5 +/- 5.3 %). In kind it is organism-based. As to conditions: in vivo, 672 h.
Series [14] in a line: Toxicity in female Sprague-Dawley rat assessed as change in mean platelet volume at 450 mg/kg/day, po administered for 4 weeks followed by 2 week recovery period (Rvb =7.1 +/- 0.5 fL). The series is classed as organism-based. As to conditions: in vivo, 672 h.
Series [15] in a line: Toxicity in female Sprague-Dawley rat assessed as effect on food consumption at 50 to 450 mg/kg/day, po administered for 4 weeks followed by 2 week recovery period measured at 1 week interval. In kind it is organism-based. As to conditions: in vivo, 672 h, dose 50-450 mg/kg/day. The procedure, abridged: (§2)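 SD rats, 6-7 weeks old (96 in total), split into vehicle, 50, 150 and 450 mg/kg/day groups of 12 females and 12 males each, given oral doses once daily for 4 weeks, then 2 weeks of recovery. Mortality, body weight, food intake, eyes, urine and neuropsychic signs were observed. Organ and bone marrow histopathology was done on 8 rats per sex per group after the last dose and on the remaining 4 per sex after 14 days of recovery.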

A short description of series [16]: Toxicity in female Sprague-Dawley rat assessed as ophthalmic changes at 50 to 450 mg/kg/day, po administered for 4 weeks followed by 2 week recovery period measured within 7 days of post recover period. As to conditions: in vivo, 672 h, dose 50-450 mg/kg/day. The series is classed as organism-based. An outline of the steps: as §2
Series [17] can be described thus: Toxicity in male Sprague-Dawley rat assessed as change in red blood cell count at 150 mg/kg/day, po administered for 4 weeks followed by 2 week recovery period (Rvb =7.86 +/- 0.32 10^12/L). The series is classed as organism-based. As to conditions: in vivo, 672 h.
Series [18] in a line: Toxicity in female Sprague-Dawley rat assessed as change in white blood cell count at 150 mg/kg/day, po administered for 4 weeks followed by 2 week recovery period (Rvb =3.61 +/- 0.75 10^9/L). The series is classed as organism-based. To be noted: in vivo, 672 h.
Series [19] can be described thus: Stability in human liver microsome at 1 uM measured after 30 mins in absence of NADPH by LC-MS/MS analysis. The series is classed as ADME. To be noted: liver microsomes, read-out: Stabilty. The procedure, abridged:
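Liver microsomes (male CD-1 mouse or pooled human), 1 mg/mL protein, compound 1 µM, 37°C with shaking. Started with 1 mM NADPH or run without cofactor. Quenched with ice-cold ACN/MeOH containing internal standard. Parent quantified by LC-MS/MS; 30 min concentration normalised to time zero.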

Series [20] can be described thus: Toxicity in male Sprague-Dawley rat assessed as changes in neuropsychic symptoms at 50 to 450 mg/kg/day, po administered for 4 weeks followed by 2 week recovery period measured during last 24 hrs of recovery period. In kind it is organism-based. As to conditions: in vivo, 672 h, dose 50-450 mg/kg/day. An outline of the steps:
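SD rats aged 6-7 weeks, 12 male and 12 female per group, in four groups: vehicle control, 50, 150 and 450 mg/kg/day. Dosing was oral, once daily, for 4 weeks, then a 2-week recovery period. Clinical symptoms were observed starting before administration. 8 per sex were dissected after the last dose and the remaining 4 per sex after 14 days of recovery.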

A short description of series [21]: Toxicity in female Sprague-Dawley rat assessed as histopathological changes in bone marrow at 450 mg/kg/day, po administered for 4 weeks measured post last dose. As to conditions: in vivo, 672 h. In kind it is organism-based. The procedure, abridged:
as §2

A short description of series [22]: Toxicity in male Sprague-Dawley rat assessed as change in mean corpuscular hemoglobin at 150 mg/kg/day, po administered for 4 weeks followed by 2 week recovery period (Rvb =18.3 +/- 0.4 pg). The series is classed as organism-based. As to conditions: in vivo, 672 h.

Cytochrome P450 3A4, sequence (P08684 whole entry, canonical isoform): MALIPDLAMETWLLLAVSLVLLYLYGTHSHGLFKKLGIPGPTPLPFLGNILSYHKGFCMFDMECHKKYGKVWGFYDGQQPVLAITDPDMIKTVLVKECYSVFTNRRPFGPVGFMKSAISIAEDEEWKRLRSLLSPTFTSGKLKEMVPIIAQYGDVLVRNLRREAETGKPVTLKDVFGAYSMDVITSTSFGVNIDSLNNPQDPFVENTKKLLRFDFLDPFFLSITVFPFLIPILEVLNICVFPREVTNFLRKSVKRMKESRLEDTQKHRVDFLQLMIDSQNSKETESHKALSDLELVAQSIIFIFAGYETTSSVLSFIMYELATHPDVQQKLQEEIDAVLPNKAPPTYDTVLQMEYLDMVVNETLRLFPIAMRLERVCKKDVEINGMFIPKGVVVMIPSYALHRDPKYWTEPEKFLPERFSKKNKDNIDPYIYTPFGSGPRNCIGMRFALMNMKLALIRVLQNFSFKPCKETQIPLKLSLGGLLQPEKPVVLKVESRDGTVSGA

For `CC(=O)NC[C@@H]1OC(=O)N2c3cc(F)c(N4CC[S+]([O-])CC4)cc3OC[C@@H]12`, the Activity result in series [1] and in series [2] was “Non-Toxic” in each case.

With `CC(=O)NC[C@@H]1OC(=O)N2c3cc(F)c(N4CCSCC4)cc3OC[C@@H]12`, the Activity is listed as 2.82 10^9/L in series [3]; 18.8 pg in [4]; “Non-Toxic” in [5]; 1038 10^9/L in series [6]; 18.5 pg in [7]; “Non-Toxic” in series [8]. Moreover, the Activity is reported as 82% in [9]; 37.4% in [10]; 122 g/L in [11]; 18.7 pg in [12]; 14.8% in series [13]; 7.5 fL in series [14]. The Activity entry was “Non-Toxic” in series [15]; “Non-Toxic” in [16]; 7.62 10^12/L in [17]; 3.04 10^9/L in [18]; “Non-Toxic” in [20]; “Non-Toxic” in series [21]. The Activity in series [22] amounted to 18.5 pg. The IC50 (in general, the concentration that inhibits the measured activity by half) against Cytochrome P450 3A4 is more than 50 µM. In addition, in [19], the remaining at 0.5 h, 1 µM was 81.5%.

Source of the values: ChEMBL document CHEMBL4725282, “Discovery of a Conformationally Constrained Oxazolidinone with Improved Safety and Efficacy Profiles for the Treatment of Multidrug-Resistant Tuberculosis” (J Med Chem, 2020).
